Assay results gathered from unrelated publications.
Lines come from different studies, so protocols differ.
Cell line: MV4-11
Read-out: cell growth or viability

| Structure (SMILES) | technique | time | endpoint | value |
| --- | --- | --- | --- | --- |
| CCNc1ccnc(Nc2cccc(-c3cccnc3)c2)n1 | ATP luminescence | 72 h | EC50 | 35 nM |
| Cc1ccc(NC(=O)NCc2ccc3c(c2)CN(C2CCC(=O)NC2=O)C3=O)cc1Cl (stereo not drawn) | ATP luminescence |  | EC50 | 0.026 nM |
| COc1cc(Nc2nccc(-c3cnn4nc(OC)ccc34)n2)cc(C(F)(F)F)c1 | ATP luminescence |  | IC50 | 48 nM |
| O=C(NC1CCC1)c1ccc2nc(-c3cccc(NS(=O)(=O)NCCN4CCCCC4)c3)cn2c1 | ATP luminescence | 72 h | IC50 | 4200 nM |
| c1cc(Nc2nccc(NC3CCCCC3)n2)cc(-n2ccnc2)c1 | ATP luminescence | 72 h | EC50 | 58 nM |
| Nc1nc(Nc2ccc3c(c2)CC[C@@H](N2CCCC2)CC3)nn1-c1cc2c(nn1)-c1ccccc1CCC2 | trypan blue | 72 h | IC50 | 247 nM |
| CC[C@@H](C)[C@H](N)C(=O)N1Cc2ccccc2C1 | ATP luminescence | 24 h | IC50 | 1150 nM |
| COC(=O)[C@H](C)Nc1ccnc(Nc2cccc(-c3cccnc3)c2)n1 | ATP luminescence | 72 h | EC50 | > 8000 nM |
| CC(C)[C@H](N)C(=O)N1CCC[C@H]1B(O)O | ATP luminescence | 5 days | IC50 | 130 nM |
| O=C(O)c1ccc(CN2CCC(CN[C@@H]3C[C@H]3c3ccccc3)CC2)cc1 | resazurin | 96 h | EC50 | 39.6 nM |
| CC(C)Nc1ccnc(Nc2ccc(-c3ccccc3)cc2)n1 | ATP luminescence | 72 h | EC50 | 11900 nM |
| COc1ccc(-c2c(-c3ccc(C#N)c(F)c3)nc(N3CCC(N)CC3)n(C)c2=O)cc1F | resazurin | 96 h | EC50 | 2.9 nM |
| c1cncc(Nc2nccc(NC3CCCCC3)n2)c1 | ATP luminescence | 72 h | EC50 | > 7000 nM |
| C/C(=N\NC(=O)c1cccc(S(=O)(=O)N2CCN(C)CC2)c1)c1cc(Cl)ccc1O | resazurin | 96 h | EC50 | 886 nM |
| COc1cc2nccc(Oc3ccc(NC(=O)C4(C(=O)Nc5ccc(F)cc5)CC4)cc3)c2cc1OC | trypan blue | 72 h | IC50 | 12 nM |
